Experimental data reported in ChEMBL document CHEMBL1131208, “Substituted 2-iminopiperidines as inhibitors of human nitric oxide synthase isoforms” (J Med Chem, 1998).

What was measured:
Nitric oxide synthase 1 = Nitric oxide synthase 1 (Homo sapiens, UniProt P29475); assay: Inhibition of human Neuronal nitric oxide synthase
[1] = biological target: Nitric oxide synthase, inducible (Homo sapiens, UniProt P35228); assay: Inhibition of human Inducible nitric oxide synthase
Nitric oxide synthase 3 = biological target: T1, Nitric oxide synthase 3 (Homo sapiens, UniProt P29474); assay: inhibition of human endothelial constitutive Endothelial nitric oxide synthase (heNOS)
T1 sequence (P29474 whole entry): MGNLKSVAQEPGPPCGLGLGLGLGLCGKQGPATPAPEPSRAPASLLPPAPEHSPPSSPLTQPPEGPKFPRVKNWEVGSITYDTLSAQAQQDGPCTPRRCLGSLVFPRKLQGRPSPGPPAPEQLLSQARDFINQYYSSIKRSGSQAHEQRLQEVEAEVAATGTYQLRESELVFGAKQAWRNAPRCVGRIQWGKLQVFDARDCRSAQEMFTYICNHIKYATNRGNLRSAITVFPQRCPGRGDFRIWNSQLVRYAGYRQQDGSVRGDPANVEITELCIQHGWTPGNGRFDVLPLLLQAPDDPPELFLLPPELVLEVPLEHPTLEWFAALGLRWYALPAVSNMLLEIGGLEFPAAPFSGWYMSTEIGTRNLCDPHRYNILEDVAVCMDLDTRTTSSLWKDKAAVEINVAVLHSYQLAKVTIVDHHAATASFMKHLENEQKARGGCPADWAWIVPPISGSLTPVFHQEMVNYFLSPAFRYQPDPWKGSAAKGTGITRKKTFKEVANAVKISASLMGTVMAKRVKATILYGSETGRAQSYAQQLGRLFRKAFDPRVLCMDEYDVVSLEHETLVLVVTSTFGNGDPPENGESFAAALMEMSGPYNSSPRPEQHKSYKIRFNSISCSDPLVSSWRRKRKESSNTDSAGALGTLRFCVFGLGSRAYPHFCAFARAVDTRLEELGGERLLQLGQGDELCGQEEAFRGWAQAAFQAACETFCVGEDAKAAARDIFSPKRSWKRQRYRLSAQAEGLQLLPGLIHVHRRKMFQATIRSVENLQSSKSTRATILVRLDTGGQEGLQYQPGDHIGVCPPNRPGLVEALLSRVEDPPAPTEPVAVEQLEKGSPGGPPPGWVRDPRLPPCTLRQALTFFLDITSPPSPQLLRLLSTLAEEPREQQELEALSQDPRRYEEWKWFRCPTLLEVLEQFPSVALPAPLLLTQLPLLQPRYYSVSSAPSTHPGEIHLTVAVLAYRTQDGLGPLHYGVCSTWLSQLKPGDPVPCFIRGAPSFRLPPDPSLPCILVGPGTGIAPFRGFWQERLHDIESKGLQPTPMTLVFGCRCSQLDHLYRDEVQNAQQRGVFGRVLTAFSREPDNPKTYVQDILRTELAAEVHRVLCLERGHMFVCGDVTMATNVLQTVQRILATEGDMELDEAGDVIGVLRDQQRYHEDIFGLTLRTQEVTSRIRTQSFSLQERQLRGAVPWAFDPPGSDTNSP

[2] = biological target: Nitric oxide synthase (inducible and endothelial) (Homo sapiens) (UniProt P35228+P29474); assay: Selectivity is the ratio between the IC50 values of heNOS and hiNOS; assay type: protein assay
Method in brief: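 Recombinant human iNOS/eNOS expressed in Sf9 cells (baculovirus), partially purified by DEAE-Sepharose. Eight inhibitor concentrations were tested with 30 μM final L-arginine containing [3H]arginine, in Tris pH 7.6 with BSA, DTT, CaCl2, FAD, tetrahydrobiopterin and NADPH, 15 min at 37 °C. eNOS also had 40 nM calmodulin. [3H]citrulline was separated on cation-exchange resin and counted. Assays were run at least in duplicate; IC50 was derived.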

Rattus norvegicus = assay: Compound at an oral dose of 10 mg/Kg was tested in vivo for the inhibition of plasma nitrite levels in LPS-treated rats; assay type: functional
Method in brief: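 Male Lewis rats dosed orally 1 h before intraperitoneal LPS (10–12.5 mg/kg) to induce iNOS. Plasma nitrite/nitrate measured 5 h after LPS by fluorometric assay. Percent inhibition is relative to LPS-only versus saline controls; n = 6 animals/dose.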

Sequence of Nitric oxide synthase, inducible (P35228 whole entry): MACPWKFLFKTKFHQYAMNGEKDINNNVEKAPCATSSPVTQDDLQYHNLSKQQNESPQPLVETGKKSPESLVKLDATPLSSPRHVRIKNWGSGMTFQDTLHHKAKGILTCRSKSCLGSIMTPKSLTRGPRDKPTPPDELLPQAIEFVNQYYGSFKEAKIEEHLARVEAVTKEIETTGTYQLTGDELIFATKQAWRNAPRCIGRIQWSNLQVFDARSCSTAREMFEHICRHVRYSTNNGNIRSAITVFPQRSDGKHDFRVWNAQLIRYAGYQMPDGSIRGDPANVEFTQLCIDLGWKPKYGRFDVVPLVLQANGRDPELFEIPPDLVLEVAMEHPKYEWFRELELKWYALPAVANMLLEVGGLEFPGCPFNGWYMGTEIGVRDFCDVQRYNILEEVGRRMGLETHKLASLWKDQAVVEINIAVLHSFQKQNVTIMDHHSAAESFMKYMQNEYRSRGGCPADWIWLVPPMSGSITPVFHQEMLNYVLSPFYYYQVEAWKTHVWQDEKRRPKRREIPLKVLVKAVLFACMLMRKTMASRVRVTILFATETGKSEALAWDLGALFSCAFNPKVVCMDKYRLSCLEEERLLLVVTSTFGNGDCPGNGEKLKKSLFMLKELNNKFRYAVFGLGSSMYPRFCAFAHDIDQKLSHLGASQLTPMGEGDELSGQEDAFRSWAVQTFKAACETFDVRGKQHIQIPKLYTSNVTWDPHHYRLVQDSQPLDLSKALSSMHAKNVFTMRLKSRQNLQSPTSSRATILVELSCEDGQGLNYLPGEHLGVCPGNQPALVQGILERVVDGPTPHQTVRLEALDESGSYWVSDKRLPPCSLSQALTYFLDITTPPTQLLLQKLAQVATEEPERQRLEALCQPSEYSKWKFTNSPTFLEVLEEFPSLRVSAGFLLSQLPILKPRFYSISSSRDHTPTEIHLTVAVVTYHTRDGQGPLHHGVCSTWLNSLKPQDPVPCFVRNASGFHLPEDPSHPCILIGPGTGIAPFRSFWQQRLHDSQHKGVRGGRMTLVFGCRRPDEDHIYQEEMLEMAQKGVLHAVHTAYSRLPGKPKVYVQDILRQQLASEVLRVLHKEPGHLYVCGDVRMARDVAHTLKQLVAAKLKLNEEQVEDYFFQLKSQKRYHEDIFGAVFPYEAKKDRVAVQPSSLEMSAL
Sequence of Nitric oxide synthase (inducible and endothelial) (Homo sapiens) (P35228 whole entry, looked up, one chain of several): as the sequence (P35228 whole entry) above
Sequence of Nitric oxide synthase 1 (P29475 whole entry): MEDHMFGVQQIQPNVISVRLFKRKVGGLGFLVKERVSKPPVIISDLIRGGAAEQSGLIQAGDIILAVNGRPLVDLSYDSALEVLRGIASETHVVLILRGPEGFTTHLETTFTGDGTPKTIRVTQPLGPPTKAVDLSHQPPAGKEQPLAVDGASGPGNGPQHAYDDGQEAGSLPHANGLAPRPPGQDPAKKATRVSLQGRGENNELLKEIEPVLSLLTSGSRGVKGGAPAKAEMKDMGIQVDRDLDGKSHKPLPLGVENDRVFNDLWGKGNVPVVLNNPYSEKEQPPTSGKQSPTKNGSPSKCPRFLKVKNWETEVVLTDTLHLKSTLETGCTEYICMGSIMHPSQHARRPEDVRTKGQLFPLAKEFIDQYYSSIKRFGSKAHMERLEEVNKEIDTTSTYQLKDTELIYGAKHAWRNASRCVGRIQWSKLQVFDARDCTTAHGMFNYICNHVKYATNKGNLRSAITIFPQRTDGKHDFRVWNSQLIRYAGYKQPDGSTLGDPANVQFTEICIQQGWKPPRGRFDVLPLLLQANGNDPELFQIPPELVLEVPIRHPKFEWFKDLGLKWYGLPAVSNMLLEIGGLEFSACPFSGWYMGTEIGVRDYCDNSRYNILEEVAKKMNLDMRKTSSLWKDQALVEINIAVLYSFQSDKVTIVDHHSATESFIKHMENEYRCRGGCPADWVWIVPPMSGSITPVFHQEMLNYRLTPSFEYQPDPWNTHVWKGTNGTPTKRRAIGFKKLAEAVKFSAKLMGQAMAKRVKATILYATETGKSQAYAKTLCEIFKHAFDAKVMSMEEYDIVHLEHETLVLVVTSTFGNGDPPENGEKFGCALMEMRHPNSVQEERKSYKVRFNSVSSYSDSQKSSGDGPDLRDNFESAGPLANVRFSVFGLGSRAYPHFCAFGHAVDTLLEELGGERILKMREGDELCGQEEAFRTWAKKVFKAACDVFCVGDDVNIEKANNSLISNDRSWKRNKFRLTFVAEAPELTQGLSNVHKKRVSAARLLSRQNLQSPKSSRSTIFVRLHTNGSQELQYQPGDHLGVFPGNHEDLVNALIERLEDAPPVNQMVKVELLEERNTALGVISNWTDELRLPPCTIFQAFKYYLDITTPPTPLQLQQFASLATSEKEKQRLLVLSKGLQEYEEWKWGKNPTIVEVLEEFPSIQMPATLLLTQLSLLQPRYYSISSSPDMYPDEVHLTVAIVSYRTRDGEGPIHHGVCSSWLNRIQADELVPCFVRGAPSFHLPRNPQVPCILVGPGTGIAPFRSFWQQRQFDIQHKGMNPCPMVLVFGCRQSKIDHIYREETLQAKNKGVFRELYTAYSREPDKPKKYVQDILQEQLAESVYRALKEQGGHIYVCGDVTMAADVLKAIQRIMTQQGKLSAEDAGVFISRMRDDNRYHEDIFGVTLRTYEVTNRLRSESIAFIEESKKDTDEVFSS

SMILES | IC50 (Nitric oxide synthase 1) [µM] | IC50 [1] [µM] | IC50 (Nitric oxide synthase 3) [µM] | Selectivity [2] | inhibition in vivo at 10 mg/kg (Rattus norvegicus) [%]
NC1=NC(Cc2ccccc2)CCC1 (stereo not given) | 0.9 | – | – | – | –
NC1=NC(C(F)(F)F)CCC1 (stereo not given) | 0.5 | 0.5 | 2 | 4 | –
CC1CCC(N)=NC1 (stereo not given) | – | 5.1 | 58 | – | –
CCCC1CCCC(N)=N1 (stereo not given) | 0.5 | 0.2 | 2.2 | 11 | –
CC1CCCC(N)=N1 (stereo not given) | 0.4 | 0.5 | 0.6 | 1 | –
CCC1CCN=C(N)C1 (stereo not given) | – | – | – | 5 | –
NC1=NCCC(C(F)(F)F)C1 (stereo not given) | 3.3 | 3.2 | 47 | 15 | 24
CN1CCCCC1=N | > 100 | > 100 | > 100 | – | –
N=C1CCCCN1 | – | 1.1 | – | – | 62
NC1=NC(C2CCCCC2)CCC1 (stereo not given) | 5.3 | 8.7 | 142 | 16 | 18
CC1CCCN=C1N (stereo not given) | 0.7 | 6 | 3 | 0.5 | –
NC1=NC(CC2CCCCC2)CCC1 (stereo not given) | – | – | – | 64 | –
CNC1=NCCCC1 | > 100 | > 100 | > 100 | – | –
CC1CCN=C(N)C1 (stereo not given) | – | 0.1 | – | – | 87
CCC1CCNC(=N)C1 (stereo not given) | 1.6 | 2.6 | 13 | – | –
NC1=Nc2ccccc2CC1 | 28 | 99 | 218 | 2 | –
CC1(C)CCN=C(N)C1 | 5.9 | 3.4 | 5.3 | 1.6 | –
CCCC1CCN=C(N)C1 (stereo not given) | > 100 | > 100 | > 100 | – | –
CC1CC(N)=NC(C)C1 (stereo not given) | 0.06 | 0.08 | 0.3 | 4 | 98
